# Assay outcomes as filed in PubChem.
# An excerpt weighted towards active compounds, which were near 1.6% of everything screened.
# F508del corr = F508del CFTR correction, initial screen, CFBE line, single point; CFBE cells, YFP halide quenching; stimulated with forskolin plus potentiator P3; % fluorescence drop versus neutral controls; activity (quench increase), % at 7.58 µM; 350,000 tested, 0.36% active; AID 720511, 2013;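 active = mean added fluorescence quench of at least 8% versus neutral control, with both replicates also reaching 8%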;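 note: cells transiently co-express mutant CFTR-F508del with the halide-sensitive YFP; corrector assay measuring rescue of mutant channel to the surface after 24 h compound exposure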
# LMPTP block = LMPTP phosphatase inhibitors, primary screen, biochemical, fluorescence intensity, uHTS; recombinant LMPTP-A, OMFP fluorogenic substrate; inhibition, % at 20 µM; 360,000 tested, 0.22% active; AID 651560, 2012;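 active = compounds that cut the enzyme signal by at least half of the control window in the single-dose screen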;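 note: plate controls were DMSO wells with enzyme plus substrate for no effect and substrate without enzyme for full effect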
#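 Test system: LMPTP-A phosphatase enzyme; input: 0.625 nM LMPTP-A final; reagent: OMFP substrate, 400 µM final; compound dosing: 20 µM single dose, 3% DMSO; incubation: 50 min dark incubation at room temperature; measured by: endpoint fluorescence intensity from OMFP dephosphorylation; measure: % inhibition relative to no-enzyme and uninhibited control wells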
# Scp-1 inhibitor = Scp-1 phosphatase inhibitors, primary screen, biochemical, colorimetric, uHTS | 340,000 tested, 0.88% active | inhibition, % at 20 µM | Recombinant Scp1, phosphopeptide, malachite green phosphate absorbance | AID 493091, 2011;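 active = inhibition above about 50% at 20 µM, limit read from the data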;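 note: plate controls were DMSO wells with enzyme for no effect and wells lacking enzyme for full effect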
#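 System: SCP-1 catalytic domain; Reagent: Phospho 17-mer peptide substrate; Doses: one concentration, 20 µM, with 1.0% DMSO; Incubation: 45 min room-temperature reaction, 5 min colour, 30 min stabiliser; Signal: Phosphate-binding colour reagent, absorbance read at 630 nm.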
# STEP block = STEP phosphatase inhibitors, primary screen, biochemical, fluorescence intensity, uHTS; Tyrosine-protein phosphatase non-receptor type 5 (Homo sapiens), P54829; recombinant STEP, OMFP fluorogenic substrate; inhibition, % at 20 µM; 360,000 tested, 0.25% active; AID 588621, 2011;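 active = inhibition at 20 µM, scaled per plate between control wells, above about 37%, limit read from the data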;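 note: 0% = DMSO with enzyme and substrate and 100% = substrate only without enzyme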
#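 System: STEP phosphatase, cell-free reaction; Buffer or medium: Bis-Tris pH 6.0 buffer with DTT, detergent; Incubation: 20 min at room temperature, dark; Measured by: fluorescence, 480/540 nm.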
# SUMO1 PPI mod = modulators of SUMO1 protein-protein interactions, primary screen, biochemical, uHTS; Small ubiquitin-related modifier 1 (Homo sapiens), P63165; SUMO1 binding to a labelled peptide, TR-FRET, 1 h; inhibition, % at 20 µM; 360,000 tested, 0.33% active; in the data active = inhibition above about 37%
# DNMT1 block = human DNMT1 methyltransferase inhibitors, primary screen, biochemical, molecular beacon, fluorescence, HinP1I cleavage, uHTS; DNA (cytosine-5)-methyltransferase 1 (Homo sapiens), P26358; AID 588458, 2011; 360,000 tested, 0.83% active; inhibition (reported as % activation of signal), % at 10 µM; in the data active = inhibition above about 50%
# Target sequence (P26358 504-1616 limits assumed): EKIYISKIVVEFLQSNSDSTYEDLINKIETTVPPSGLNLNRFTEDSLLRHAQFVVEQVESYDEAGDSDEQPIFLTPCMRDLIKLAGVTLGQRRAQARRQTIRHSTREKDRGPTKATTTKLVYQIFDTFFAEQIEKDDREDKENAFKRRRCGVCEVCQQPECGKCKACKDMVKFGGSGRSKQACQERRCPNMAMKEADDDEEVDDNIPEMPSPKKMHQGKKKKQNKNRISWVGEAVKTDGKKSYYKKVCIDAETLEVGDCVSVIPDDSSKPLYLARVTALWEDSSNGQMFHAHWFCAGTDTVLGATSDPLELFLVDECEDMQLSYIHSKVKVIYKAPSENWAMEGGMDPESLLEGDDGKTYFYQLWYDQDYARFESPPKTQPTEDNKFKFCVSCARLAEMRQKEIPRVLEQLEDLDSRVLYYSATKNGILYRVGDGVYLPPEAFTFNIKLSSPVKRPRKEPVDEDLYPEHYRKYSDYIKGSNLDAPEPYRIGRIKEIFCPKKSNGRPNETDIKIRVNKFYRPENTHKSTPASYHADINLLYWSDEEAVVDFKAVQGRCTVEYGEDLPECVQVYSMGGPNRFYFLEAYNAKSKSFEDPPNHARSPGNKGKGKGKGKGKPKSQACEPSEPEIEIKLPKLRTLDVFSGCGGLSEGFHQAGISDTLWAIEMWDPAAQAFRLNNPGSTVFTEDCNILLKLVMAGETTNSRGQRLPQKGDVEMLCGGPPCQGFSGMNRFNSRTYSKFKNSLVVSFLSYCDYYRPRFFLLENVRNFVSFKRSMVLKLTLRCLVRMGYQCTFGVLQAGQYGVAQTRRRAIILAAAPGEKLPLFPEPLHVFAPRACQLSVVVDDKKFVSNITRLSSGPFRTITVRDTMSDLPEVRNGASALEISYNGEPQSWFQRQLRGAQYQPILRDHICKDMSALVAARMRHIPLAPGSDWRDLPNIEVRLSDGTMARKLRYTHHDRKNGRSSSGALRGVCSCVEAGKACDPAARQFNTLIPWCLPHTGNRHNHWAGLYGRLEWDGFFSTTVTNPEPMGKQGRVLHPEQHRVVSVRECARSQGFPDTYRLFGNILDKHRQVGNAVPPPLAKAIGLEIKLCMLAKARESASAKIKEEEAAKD
# DNMT1 interf DR = spectral interference with molecular beacon fluorescence, dose response, artefact control for DNMT1 inhibitor project, biochemical, fluorescent molecular beacon. shares compounds with DNMT1 block. spectral interference counter-screen. IC50, µM. 200 tested, under 10 active. AID 602382, 2012
# DNMT1 inh conf = DNMT1 methyltransferase inhibitor retest, confirmation, biochemical, molecular beacon, fluorescence, single concentration; AID 602385, 2012; shares compounds with DNMT1 block; inhibition, % at 10 µM; DNMT1 molecular beacon HinP1I cleavage; 2,300 tested, 8% active;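 active = average inhibition of at least 30% in the single-concentration confirmation test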
# Beacon interf = shows spectral interference in the DNMT1 beacon assay; shares compounds with DNMT1 block; DNMT1 molecular beacon spectral interference counterscreen, fluorescence 485/520; activation (fluorescence interference), % at 10 µM; 2,300 tested, 1% active;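 active = activation of at least 30% at 10 µM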;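 note: DNMT1 catalytic domain with a HinP1I cleavage step and a FAM/dabcyl DNA beacon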
# STEP conf = STEP phosphatase inhibitor hit confirmation, biochemical, fluorescence intensity, single concentration. recombinant STEP, OMFP fluorogenic substrate. shares compounds with STEP block. AID 623866, 2012. inhibition, % at 20 µM. 520 tested, 32% active;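 note: 0% = enzyme with substrate plus DMSO and 100% = substrate without enzyme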
# Active calls of the source: *; x = no result shown. Unless noted, the rule behind the calls is not given here.
SMILES,F508del corr,LMPTP block,Scp-1 inhibitor,STEP block,SUMO1 PPI mod,DNMT1 block,DNMT1 inh conf,Beacon interf,others
COCC(=O)N1[C@H](CO)[C@H](c2ccccc2)C12CN(C(=O)NC1CCCC1)C2,-0.7,x,x,x,x,x,x,x,
CC1=CC(=O)c2ccccc2C1=O,-3.7,-0.4,-8.8,-3.0,-30.1,-20.5,x,x,
Cc1noc(C)c1NC(=O)Nc1ccc2c(c1)C(=O)N([C@H](C)CO)C[C@H](C)[C@H](CN(C)Cc1ccccc1)OCCCC[C@H](C)O2,-2.3,x,x,x,x,x,x,x,
Cc1cc(/C=C2\SC(=S)NC2=O)c(C)n1C1CC1,x,3.1,-4.7,1.1,10.0,65.9*,5.0,1.5,
CN(C)C(=O)C[C@H]1C=C[C@@H](NC(=O)NC2CCCC2)[C@@H](CO)O1,3.1,x,x,x,x,x,x,x,
Cc1ccc(-n2cc3c(-c4cccc(Br)c4)nnc(C)c3n2)cc1,x,7.1,13.3,-16.8,1.1,64.3*,15.8,-0.4,
O=C(O)c1ccc(N/N=C/C=C/c2ccc([N+](=O)[O-])o2)cc1,-0.8,20.0,57.5*,43.4*,-40.8,72.2*,9.0,2.8,
O=c1c2ccccc2nc2sc(Nc3cccc(Cl)c3)nn12,5.1,71.9*,41.2,70.1*,-229.6,107.3*,-0.4,0.5,STEP conf=10.5
COCCCNC(=O)CSc1ccsc1[N+](=O)[O-],x,1.0,19.1,1.3,-18.0,0.2,x,x,
COc1cccc(C(=O)Nc2ccc3c(c2)C(=O)N(C)[C@H]2CC[C@@H](CC(=O)NCC4CC4)O[C@H]2CO3)c1,1.2,x,x,x,x,x,x,x,
CSc1ccc(/C=C(/NC(=O)c2ccc(C)cc2)C(=O)Nc2cccc(C)c2)cc1,-2.5,0.0,-2.7,1.3,1.0,54.7*,0.1,2.4,
O=C(NCCCc1ccccc1)C1CC(=O)N(c2ccc3c(c2)OCCO3)C1 (stereo not drawn),x,1.5,-2.4,1.6,2.0,-7.5,x,x,
CO[C@@H]1CN(C)C(=O)c2ccc(NC(=O)C3CC3)cc2OC[C@@H](C)N(CCC(F)(F)F)C[C@@H]1C,0.4,x,x,x,x,x,x,x,
O=C(Cn1c2ccccc2c(=O)c2cc([N+](=O)[O-])ccc21)Nc1ccccc1Cl,3.2,18.1,35.6,7.8,-12.1,56.5*,4.3,-5.3,
Cc1ccc(C(=O)Nc2ccc(C(=O)N/N=C/c3cccnc3)cc2)cc1,0.2,41.1,14.3,74.6*,8.8,6.3,x,x,STEP conf=-1.4
CCC(=O)N1C[C@@H](C)[C@@H](OC)CN(C)C(=O)c2cc(NC(=O)c3ccc(F)cc3)ccc2OC[C@@H]1C,-0.3,x,x,x,x,x,x,x,
CC(=O)Nc1ccccc1-c1nc2ccccc2nc1OCC(=O)c1ccc(Cl)cc1,x,-0.7,-4.4,56.8*,-0.8,-2.2,x,x,STEP conf=-3.0
Cc1cccc(NC(=O)/C(=C\c2ccc([N+](=O)[O-])o2)NC(=O)c2ccc(Cl)cc2)c1,x,8.8,45.1,6.7,-13.3,85.3*,-1.1,2.8,
C[C@@H](NC(=O)c1ncn2c1c(=O)[nH]c1ccc(Br)cc12)c1ccccc1,-0.8,57.6*,x,50.0*,-22.4,93.0*,4.4,-0.1,STEP conf=-1.1
CN1C(=O)c2cc(NC(=O)c3cccs3)ccc2OC[C@H]2O[C@H](CC(=O)NCC(F)(F)F)CC[C@@H]21,-0.5,x,x,x,x,x,x,x,
Cc1ccc(-c2[nH]ncc2/C=N/n2c(COc3ccccc3)nc3ccccc3c2=O)cc1,x,1.3,-8.0,-1.4,-0.6,66.7*,3.1,5.4,
Cc1ccc(S(=O)(=O)Nc2cccc3c2O[C@@H](CN(C)C)[C@H](C)CN([C@@H](C)CO)C3=O)cc1,-2.5,x,x,x,x,x,x,x,
COc1ccc(CN2CCN(c3ccccc3OC)CC2)cc1OC,2.5,-0.9,0.4,91.1*,-4.8,66.6*,0.5,4.3,STEP conf=-4.2
Cc1cc(C(=O)OCC(=O)N2CC(=O)Nc3ccccc32)no1,x,-2.5,-7.8,-4.2,1.3,-0.8,x,x,
CNC(=O)C[C@H]1CC[C@H]2[C@H](COc3ccc(NC(=O)c4ccc5c(c4)OCO5)cc3C(=O)N2C)O1,-1.1,x,x,x,x,x,x,x,
SMILES,F508del corr,LMPTP block,Scp-1 inhibitor,STEP block,SUMO1 PPI mod,DNMT1 block,DNMT1 inh conf,Beacon interf,others
O=c1c2c3nc4ccccc4nc3n(-c3ccc4c(c3)OCCO4)c2ncn1C1CCCC1,x,26.1,84.8*,51.2*,-13.8,71.7*,2.7,-6.3,STEP conf=-2.8
COc1ccc(CN(C)C[C@H]2Oc3c(NS(=O)(=O)c4ccc(F)cc4)cccc3C(=O)N([C@@H](C)CO)C[C@H]2C)cc1,-1.0,x,x,x,x,x,x,x,
Cc1ccc(S(=O)(=O)N[C@@H]2C=C[C@@H](CC(=O)NCCc3ccncc3)O[C@H]2CO)cc1,-1.6,x,x,x,x,x,x,x,
Cc1noc(C)c1NC(=O)N(C)C[C@@H]1Oc2ccc(NC(=O)Nc3ccccc3)cc2C(=O)N([C@@H](C)CO)C[C@H]1C,-1.1,x,x,x,x,x,x,x,
CSc1nc(Sc2cccc(Cl)c2)c2ccccc2n1,x,0.8,2.6,1.8,2.1,86.8*,6.6,4.1,
C[C@H]1CN([C@@H](C)CO)C(=O)c2cc(NC(=O)C3CC3)ccc2O[C@H]1CN(C)CC1CCCCC1,0.9,x,x,x,x,x,x,x,
O=C(O)c1cccc(-n2cccc2/C=C/[N+](=O)[O-])c1,0.3,5.4,85.4*,20.9,67.7*,88.6*,5.0,-1.4,
NC(N)=NCCCS(=O)(=O)Nc1ccc(Nc2c3ccccc3nc3cc([N+](=O)[O-])ccc23)cc1,-4.8,63.2*,4.7,47.8*,26.2,66.6*,71.7*,-16.1,DNMT1 interf DR=>99;STEP conf=6.0
COc1ccc(N(CC(=O)NCCSCc2ccco2)S(=O)(=O)c2ccccc2)cc1,-1.6,0.5,-13.2,0.9,-0.4,76.4*,4.0,4.8,
C[C@@H]1CCCCO[C@H](CN(C)C(=O)Nc2ccc(C(F)(F)F)cc2)[C@@H](C)CN([C@@H](C)CO)C(=O)c2cc(NC(=O)Cc3ccccc3)ccc2O1,-2.1,x,x,x,x,x,x,x,
